The record followed here is ChEMBL document CHEMBL1240473, “Synthesis and bioassay of aminosulfonyl-1,3,4-oxadiazoles and their interconversion to 1,3,4-thiadiazoles” (2010).

What all share (format): functional
The test system of assay [1] is Fusarium solani. In words: Antimicrobial activity against Fusarium solani NCIM 1330 after 48 hrs by microdilution susceptibility method. The conditions noted are these: NCIM 1330, 48 h. Summed up: (§1)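 Broth microdilution MIC with NCIM strains. Compounds and the references (chloramphenicol, antibacterial; ketoconazole, antifungal) were dissolved in DMSO at 800 and diluted two-fold from 400 down to 6.25. Wells were inoculated with the microbial suspension and incubated at 36 °C, 24 h for bacteria and 48 h for fungi. MIC was the lowest concentration with no visible growth.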
(In general: Dilution methods test growth across graded concentrations, often in twofold steps.)

Assay [2] deals with Bacillus subtilis. In words: Antimicrobial activity against Bacillus subtilis NCIM 2063 at 200 ug/disk after 24 hrs by agar disc-diffusion method. As to conditions: NCIM 2063, 24 h, read-out: DIZ. Put shortly:
(§2)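 Agar disc diffusion with NCIM strains. Sterile 6 mm filter-paper discs were moistened with compound in DMSO at 100 or 200 per disc and placed on agar plates pre-inoculated with each organism. Plates were incubated at 37 °C. Growth-inhibition zone diameter was read at 24 h for bacteria and 48 h for fungi.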
Background: A growth-free zone around the sample is the usual read-out of agar diffusion tests.

Assay [3] has as its system Fusarium solani. In words: Antimicrobial activity against Fusarium solani NCIM 1330 at 100 ug/disk after 48 hrs by agar disc-diffusion method. As to conditions: NCIM 1330, 48 h, read-out: DIZ. Put shortly: as §2
Assay [4] is described as follows: Antioxidant activity assessed as nitric oxide scavenging activity at 100 uM after 120 min by Griess assay. Put shortly: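 Sodium nitroprusside (5 mM) in phosphate buffer pH 7.4 was incubated with test compound dissolved in dioxane/methanol at 25 °C for 120 min. A solvent-only control was run in parallel. Aliquots were mixed 1:1 with Griess reagent (1% sulfanilamide, 0.1% N-naphthylethylenediamine dihydrochloride, 2% o-phosphoric acid in water).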

Assay [5] deals with Fusarium solani. In words: Antimicrobial activity against Fusarium solani NCIM 1330 at 200 ug/disk after 48 hrs by agar disc-diffusion method. As to conditions: NCIM 1330, 48 h, read-out: DIZ. Summed up: as §2
The test system of assay [6] is Curvularia lunata. Nature of the assay: Antimicrobial activity against Curvularia lunata NCIM 716 at 100 ug/disk after 48 hrs by agar disc-diffusion method. The conditions noted are these: NCIM 716, 48 h, read-out: DIZ. Put shortly: as §2
Assay [7] deals with Curvularia lunata. Nature of the assay: Antimicrobial activity against Curvularia lunata NCIM 716 after 48 hrs by microdilution susceptibility method. The conditions noted are these: NCIM 716, 48 h. Put shortly: as §1
Assay [8] has as its system Curvularia lunata. In words: Antimicrobial activity against Curvularia lunata NCIM 716 at 200 ug/disk after 48 hrs by agar disc-diffusion method. As to conditions: NCIM 716, 48 h, read-out: DIZ. Summed up:
as §2

The subject of assay [9] is Radical scavenging activity. In words: Antioxidant activity assessed as DPPH free radical scavenging activity at 100 uM after 20 mins. Summed up:
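Compound solutions were added to DPPH in dioxane/ethanol and kept at ambient temperature for 20 min, then absorbance was read at 517 nm. Percent inhibition = (A_control − A_sample)/A_control × 100, […].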
(Loss of DPPH colour is used to gauge radical scavenging.)

The test system of assay [10] is Proteus vulgaris. In words: Antimicrobial activity against Proteus vulgaris NCIM 2027 at 100 ug/disk after 24 hrs by agar disc-diffusion method. As to conditions: NCIM 2027, 24 h, read-out: DIZ.
In assay [11] the test system is Klebsiella pneumoniae. Nature of the assay: Antimicrobial activity against Klebsiella pneumoniae NCIM 2957 at 100 ug/disk after 24 hrs by agar disc-diffusion method. The conditions noted are these: NCIM 2957, 24 h, read-out: DIZ. Put shortly: as §2
Assay [12] deals with Aspergillus niger. In words: Antimicrobial activity against Aspergillus niger NCIM 596 after 48 hrs by microdilution susceptibility method. As to conditions: NCIM 596, 48 h. Put shortly: as §1
Assay [13] relates to Bacillus subtilis. Nature of the assay: Antimicrobial activity against Bacillus subtilis NCIM 2063 after 24 hrs by microdilution susceptibility method. As to conditions: NCIM 2063, 24 h. Put shortly: as §1
In assay [14] the test system is Staphylococcus aureus. Nature of the assay: Antimicrobial activity against Staphylococcus aureus NCIM 5021 at 200 ug/disk after 24 hrs by agar disc-diffusion method. The conditions noted are these: NCIM 5021, 24 h, read-out: DIZ. Summed up: as §2
In assay [15] the test system is Proteus vulgaris. In words: Antimicrobial activity against Proteus vulgaris NCIM 2027 at 200 ug/disk after 24 hrs by agar disc-diffusion method. As to conditions: NCIM 2027, 24 h, read-out: DIZ.
For assay [16], the system named is Staphylococcus aureus. In words: Antimicrobial activity against Staphylococcus aureus NCIM 5021 after 24 hrs by microdilution susceptibility method. The conditions noted are these: NCIM 5021, 24 h. Put shortly:
as §1

Assay [17] concerns Aspergillus niger. In words: Antimicrobial activity against Aspergillus niger NCIM 596 at 100 ug/disk after 48 hrs by agar disc-diffusion method. As to conditions: NCIM 596, 48 h, read-out: DIZ. Summed up: as §2
The subject of assay [18] is Klebsiella pneumoniae. Nature of the assay: Antimicrobial activity against Klebsiella pneumoniae NCIM 2957 after 24 hrs by microdilution susceptibility method. As to conditions: NCIM 2957, 24 h. Summed up: as §1
In assay [19] the test system is Klebsiella pneumoniae. In words: Antimicrobial activity against Klebsiella pneumoniae NCIM 2957 at 200 ug/disk after 24 hrs by agar disc-diffusion method. The conditions noted are these: NCIM 2957, 24 h, read-out: DIZ. Put shortly:
as §2

For assay [20], the system named is Staphylococcus aureus. In words: Antimicrobial activity against Staphylococcus aureus NCIM 5021 at 100 ug/disk after 24 hrs by agar disc-diffusion method. As to conditions: NCIM 5021, 24 h, read-out: DIZ. Summed up: as §2
The subject of assay [21] is Bacillus subtilis. In words: Antimicrobial activity against Bacillus subtilis NCIM 2063 at 100 ug/disk after 24 hrs by agar disc-diffusion method. The conditions noted are these: NCIM 2063, 24 h, read-out: DIZ. Put shortly: as §2
Assay [22] concerns Proteus vulgaris. Nature of the assay: Antimicrobial activity against Proteus vulgaris NCIM 2027 after 24 hrs by microdilution susceptibility method. As to conditions: NCIM 2027, 24 h.
The subject of assay [23] is Aspergillus niger. In words: Antimicrobial activity against Aspergillus niger NCIM 596 at 200 ug/disk after 48 hrs by agar disc-diffusion method. As to conditions: NCIM 596, 48 h, read-out: DIZ. Put shortly: as §2

Converted amounts (≈) assume the structure as drawn.

In general, MIC refers to the least concentration at which growth counts as inhibited. Read a high MIC as weaker potency.

For the molecule `O=S(=O)(Cc1nnc(CS(=O)(=O)c2ccc(Cl)cc2)s1)Nc1ccc(Cl)cc1`, the MIC against Fusarium solani [1] is 50 µg/mL (≈ 105 µM); in the assay with Curvularia lunata [7] it was 50 µg/mL (≈ 105 µM); with Aspergillus niger [12], 50 µg/mL (≈ 105 µM); in the assay with Bacillus subtilis [13] it was 25 µg/mL (≈ 52.3 µM); against Staphylococcus aureus [16] it was 25 µg/mL (≈ 52.3 µM); in the assay with Klebsiella pneumoniae [18], 50 µg/mL (≈ 105 µM). The molecule further yielded an MIC in the assay with Proteus vulgaris [22] of 50 µg/mL (≈ 105 µM). For the same molecule, the zone of inhibition at 200 µg/disc with Bacillus subtilis [2] worked out at 32 mm; in the assay with Fusarium solani [5], 37 mm; in the assay with Curvularia lunata [8], 36 mm; in the assay with Staphylococcus aureus [14] it was 33 mm; with Proteus vulgaris [15] it was 28 mm; in the assay on Klebsiella pneumoniae [19], 30 mm. The zone of inhibition at 200 µg/disc in the assay with Aspergillus niger [23] is 33 mm. The zone of inhibition at 100 µg/disc amounted to 33 mm with Fusarium solani [3]; 34 mm in the assay on Curvularia lunata [6]; 25 mm with Proteus vulgaris [10]; 28 mm in the assay with Klebsiella pneumoniae [11]; 32 mm in the assay with Aspergillus niger [17]; 31 mm with Staphylococcus aureus [20]. Moreover, the zone of inhibition at 100 µg/disc in the assay on Bacillus subtilis [21] was 28 mm. Moreover, the Activity in assay [4] was 28.2%; in assay [9] it was 29.9%.

Consider `Cc1ccc(NS(=O)(=O)Cc2nnc(CS(=O)(=O)c3ccc(C)cc3)s2)cc1`, for which the MIC against Fusarium solani [1] stood at 50 µg/mL (≈ 114 µM); in the assay with Curvularia lunata [7], 100 µg/mL (≈ 229 µM); in the assay on Aspergillus niger [12], 100 µg/mL (≈ 229 µM); in the assay with Bacillus subtilis [13], 50 µg/mL (≈ 114 µM); in the assay with Staphylococcus aureus [16], 50 µg/mL (≈ 114 µM); with Klebsiella pneumoniae [18], 100 µg/mL (≈ 229 µM). In the assay with Proteus vulgaris [22], this molecule gave a minimum inhibitory concentration (MIC) of 100 µg/mL (≈ 229 µM). Besides, the zone of inhibition at 200 µg/disc was 29 mm in the assay with Bacillus subtilis [2]; 35 mm in the assay with Fusarium solani [5]; 33 mm in the assay on Curvularia lunata [8]; 28 mm with Staphylococcus aureus [14]; 26 mm with Proteus vulgaris [15]; 27 mm in the assay on Klebsiella pneumoniae [19]. Also, the zone of inhibition at 200 µg/disc in the assay on Aspergillus niger [23] was 26 mm. In addition, the zone of inhibition at 100 µg/disc in the assay on Fusarium solani [3] was found to be 27 mm; in the assay with Curvularia lunata [6], 25 mm; with Proteus vulgaris [10] it was 24 mm; in the assay with Klebsiella pneumoniae [11], 25 mm; with Aspergillus niger [17] it was 22 mm; in the assay on Staphylococcus aureus [20], 25 mm. In the assay with Bacillus subtilis [21], the zone of inhibition at 100 µg/disc was found to be 27 mm. In addition, the Activity in assay [4] worked out at 20.3%; in assay [9] it was 21.7%.

As for `O=C(N[C@H](CO)[C@H](O)c1ccc([N+](=O)[O-])cc1)C(Cl)Cl` [CHLORAMPHENICOL], the zone of inhibition at 200 µg/disc in the assay with Bacillus subtilis [2] was determined as 44 mm; in the assay on Staphylococcus aureus [14] it was 41 mm; in the assay on Proteus vulgaris [15], 45 mm; in the assay with Klebsiella pneumoniae [19], 42 mm. In addition, the zone of inhibition at 100 µg/disc worked out at 42 mm with Proteus vulgaris [10], 37 mm in the assay with Klebsiella pneumoniae [11], 35 mm in the assay on Staphylococcus aureus [20] and 38 mm with Bacillus subtilis [21]. Further, the MIC against Bacillus subtilis [13] stood at 6.25 µg/mL (≈ 19.3 µM); in the assay on Staphylococcus aureus [16], 6.25 µg/mL (≈ 19.3 µM); in the assay with Klebsiella pneumoniae [18], 12.5 µg/mL (≈ 38.7 µM); with Proteus vulgaris [22] it was 12.5 µg/mL (≈ 38.7 µM).

On to `O=S(=O)(Cc1nnc(-c2ccc(Cl)cc2)s1)Nc1ccc(Cl)cc1`, for which the minimum inhibitory concentration (MIC) with Fusarium solani [1] worked out at 200 µg/mL (≈ 500 µM); in the assay with Curvularia lunata [7], 100 µg/mL (≈ 250 µM); in the assay on Aspergillus niger [12] it was 200 µg/mL (≈ 500 µM); in the assay on Bacillus subtilis [13] it was 100 µg/mL (≈ 250 µM); in the assay with Staphylococcus aureus [16], 100 µg/mL (≈ 250 µM); in the assay with Klebsiella pneumoniae [18], 200 µg/mL (≈ 500 µM). This molecule also registered an MIC against Proteus vulgaris [22] of 200 µg/mL (≈ 500 µM). Further, the zone of inhibition at 200 µg/disc came out at 26 mm with Bacillus subtilis [2]; 30 mm in the assay with Fusarium solani [5]; 27 mm in the assay with Curvularia lunata [8]; 27 mm with Staphylococcus aureus [14]; 20 mm with Proteus vulgaris [15]; 22 mm in the assay on Klebsiella pneumoniae [19]. Also, the zone of inhibition at 200 µg/disc in the assay on Aspergillus niger [23] is 23 mm. Also, the zone of inhibition at 100 µg/disc is 27 mm in the assay with Fusarium solani [3]; 25 mm with Curvularia lunata [6]; 18 mm in the assay on Proteus vulgaris [10]; 19 mm in the assay on Klebsiella pneumoniae [11]; 20 mm in the assay on Aspergillus niger [17]; 25 mm with Staphylococcus aureus [20]. Also, in the assay on Bacillus subtilis [21], the zone of inhibition at 100 µg/disc is 23 mm. Moreover, the values for the Activity in [4] and in [9] were 35.7% and 34.6%, respectively.

For `O=S(=O)(Cc1nnc(CS(=O)(=O)c2ccccc2)s1)Nc1ccccc1`, the MIC in the assay with Fusarium solani [1] came to 100 µg/mL (≈ 244 µM); in the assay with Curvularia lunata [7], 100 µg/mL (≈ 244 µM); in the assay on Aspergillus niger [12], 50 µg/mL (≈ 122 µM); in the assay on Bacillus subtilis [13] it was 25 µg/mL (≈ 61 µM); with Staphylococcus aureus [16], 50 µg/mL (≈ 122 µM); with Klebsiella pneumoniae [18], 50 µg/mL (≈ 122 µM). Further, the minimal inhibitory concentration (MIC) against Proteus vulgaris [22] amounted to 100 µg/mL (≈ 244 µM). The zone of inhibition at 200 µg/disc in the assay on Bacillus subtilis [2] is 31 mm; in the assay on Fusarium solani [5], 33 mm; in the assay on Curvularia lunata [8], 32 mm; with Staphylococcus aureus [14], 30 mm; with Proteus vulgaris [15] it was 26 mm; with Klebsiella pneumoniae [19] it was 29 mm. The zone of inhibition at 200 µg/disc in the assay with Aspergillus niger [23] was 30 mm. The zone of inhibition at 100 µg/disc turned out to be 31 mm in the assay with Fusarium solani [3]; 30 mm with Curvularia lunata [6]; 23 mm in the assay on Proteus vulgaris [10]; 27 mm in the assay with Klebsiella pneumoniae [11]; 29 mm in the assay on Aspergillus niger [17]; 27 mm with Staphylococcus aureus [20]. For the same molecule, in the assay with Bacillus subtilis [21], the zone of inhibition at 100 µg/disc came to 29 mm. Besides, the Activity in assay [4] is 22.6%; in [9], 23.8%.
